Results on 23 molecules are retold here after ChEMBL document CHEMBL1125001, “Selective inhibition of urokinase by substituted phenylguanidines: quantitative structure-activity relationship analyses” (J Med Chem, 1990).

The target in assay [1] is Plasma kallikrein (Homo sapiens) (UniProt P03952). Briefly: Inhibition against human plasma Kallikrein at 2 mM. The assay is classed as cell-free. In a few lines:
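Human plasma kallikrein in 50 mM Tris/HCl, 100 mM NaCl, pH 8.44, with H-D-Pro-Phe-Arg-p-nitroanilide (S-2302) as chromogenic substrate. Percent inhibition was taken at 2.0 mM inhibitor against 0.1 mM S-2302 (Km = 0.604 mM).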

In assay [2] the target is T1, Tissue-type plasminogen activator (Homo sapiens, UniProt P00750). The assay is described as follows: Inhibition against Tissue plasminogen activator at 1 mM. The essentials:
(§1)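 Tissue-type plasminogen activator assayed by chromogenic amidolysis of H-D-Ile-Pro-Arg-p-nitroanilide (S-2288) in 0.2 M Tris/AcOH, pH 8.00. Percent inhibition was measured at 1.0 mM inhibitor against 0.3 mM S-2288 (Km = 0.673 mM). Separate Ki work used 0.1–0.9 mM S-2288.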
Target sequence in this assay (P00750 36-562 limits assumed): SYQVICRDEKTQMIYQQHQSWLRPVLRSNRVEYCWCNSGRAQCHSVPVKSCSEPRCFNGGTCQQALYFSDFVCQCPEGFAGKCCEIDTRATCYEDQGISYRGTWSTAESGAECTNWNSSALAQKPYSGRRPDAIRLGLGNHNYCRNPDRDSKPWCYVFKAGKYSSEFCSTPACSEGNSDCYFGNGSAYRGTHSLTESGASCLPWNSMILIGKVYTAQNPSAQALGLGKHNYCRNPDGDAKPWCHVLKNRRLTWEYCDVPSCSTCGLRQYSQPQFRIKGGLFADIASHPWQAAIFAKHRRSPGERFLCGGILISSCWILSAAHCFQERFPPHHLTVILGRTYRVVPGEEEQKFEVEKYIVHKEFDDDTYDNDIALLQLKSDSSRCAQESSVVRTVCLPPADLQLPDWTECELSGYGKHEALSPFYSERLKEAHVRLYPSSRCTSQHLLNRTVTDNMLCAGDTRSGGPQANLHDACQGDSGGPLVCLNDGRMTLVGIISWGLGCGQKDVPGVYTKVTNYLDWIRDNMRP

Assay [3] concerns the target T2, Urokinase-type plasminogen activator (Homo sapiens, UniProt P00749). The assay is described as follows: log1/Ki value was calculated against Urokinase-type plasminogen activator. The conditions noted are these: read-out: Log 1/Ki (converted).
Assay [4] has as its target T3, Serine protease 1 (Bos taurus, UniProt P00760).
T3 sequence (P00760 whole entry): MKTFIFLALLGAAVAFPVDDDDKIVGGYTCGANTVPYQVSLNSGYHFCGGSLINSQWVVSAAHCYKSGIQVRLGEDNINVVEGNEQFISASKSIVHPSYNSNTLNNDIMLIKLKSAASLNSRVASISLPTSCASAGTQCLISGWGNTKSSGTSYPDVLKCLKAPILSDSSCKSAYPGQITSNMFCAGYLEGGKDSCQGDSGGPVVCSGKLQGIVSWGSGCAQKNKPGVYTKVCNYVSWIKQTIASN
The assay is described as follows: Inhibition against Trypsin.

Assay [5] concerns the target T3, Serine protease 1. Briefly: log1/Ki value was calculated against Trypsin. As to conditions: read-out: Log 1/Ki (converted).
Assay [6] concerns the target Prothrombin (Homo sapiens) (UniProt P00734). The assay is described as follows: Inhibition against human plasma thrombin at 1.0 mM. The assay is classed as cell-free. In a few lines: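 Highly purified human plasma thrombin in 0.2 M Tris/AcOH, pH 8.00, with H-D-Ile-Pro-Arg-p-nitroanilide (S-2288) as chromogenic substrate. Inhibition was measured at 1.0 mM inhibitor against 7.0 µM S-2288 (Km = 7.10 µM).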

Assay [7] has as its target T2, Urokinase-type plasminogen activator. Briefly: Inhibition against Urokinase-type plasminogen activator.
Assay [8] deals with Plasminogen (Homo sapiens, UniProt P00747). Briefly: Inhibition against human plasmin was determined at 0.5 mM. The essentials:
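Human plasmin chromogenic amidolysis assay with substrate S-2251. Inhibition was measured at 0.5 mM inhibitor against 0.3 mM S-2251 (Km = 0.664 mM).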

The target of assay [9] is T1, Tissue-type plasminogen activator. Briefly: The compound was tested for its inhibition against Tissue plasminogen activator at 1 mM when assayed against 0.3 mM S-2288 (Km = 0.673 mM). The essentials:
as §1
Target sequence in this assay (P00750 whole entry): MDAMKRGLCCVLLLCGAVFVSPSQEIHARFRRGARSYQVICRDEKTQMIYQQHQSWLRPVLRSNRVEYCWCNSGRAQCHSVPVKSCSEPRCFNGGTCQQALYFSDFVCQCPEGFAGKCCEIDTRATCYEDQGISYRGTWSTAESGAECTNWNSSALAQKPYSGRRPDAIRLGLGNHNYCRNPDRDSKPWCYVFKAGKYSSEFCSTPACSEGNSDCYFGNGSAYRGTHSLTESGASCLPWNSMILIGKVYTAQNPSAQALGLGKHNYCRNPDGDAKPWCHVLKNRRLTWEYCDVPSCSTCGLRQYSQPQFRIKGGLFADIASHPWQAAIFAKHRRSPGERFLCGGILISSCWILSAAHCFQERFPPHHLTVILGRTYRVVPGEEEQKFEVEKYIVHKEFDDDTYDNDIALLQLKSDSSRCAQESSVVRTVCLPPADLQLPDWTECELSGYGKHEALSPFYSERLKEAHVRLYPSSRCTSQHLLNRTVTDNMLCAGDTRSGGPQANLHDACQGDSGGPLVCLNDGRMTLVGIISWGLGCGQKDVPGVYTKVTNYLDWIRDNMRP

One may read the inhibition as the share of the control response that was lost under treatment. Higher therefore signals a response far below the control.

Plasma kallikrein (Homo sapiens), sequence (P03952 20-390 limits assumed): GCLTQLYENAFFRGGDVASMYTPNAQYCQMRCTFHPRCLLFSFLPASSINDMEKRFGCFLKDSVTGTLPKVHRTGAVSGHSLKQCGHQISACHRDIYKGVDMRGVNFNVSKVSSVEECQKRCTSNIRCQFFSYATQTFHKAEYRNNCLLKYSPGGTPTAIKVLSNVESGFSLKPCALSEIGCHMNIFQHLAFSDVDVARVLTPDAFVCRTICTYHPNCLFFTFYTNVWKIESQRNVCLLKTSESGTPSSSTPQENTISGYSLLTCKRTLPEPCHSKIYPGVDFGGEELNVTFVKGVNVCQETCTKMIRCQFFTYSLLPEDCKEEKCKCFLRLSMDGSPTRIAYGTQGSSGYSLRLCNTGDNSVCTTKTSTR
Plasma kallikrein (Homo sapiens), sequence (P03952 391-638 limits assumed): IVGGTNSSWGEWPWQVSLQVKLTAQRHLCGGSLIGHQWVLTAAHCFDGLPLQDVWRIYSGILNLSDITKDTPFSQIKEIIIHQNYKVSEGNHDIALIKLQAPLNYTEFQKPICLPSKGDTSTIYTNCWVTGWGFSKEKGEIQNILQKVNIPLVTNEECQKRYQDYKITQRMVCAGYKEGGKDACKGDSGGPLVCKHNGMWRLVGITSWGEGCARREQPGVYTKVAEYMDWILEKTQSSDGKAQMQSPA
Plasminogen, sequence (P00747 97-580 limits assumed): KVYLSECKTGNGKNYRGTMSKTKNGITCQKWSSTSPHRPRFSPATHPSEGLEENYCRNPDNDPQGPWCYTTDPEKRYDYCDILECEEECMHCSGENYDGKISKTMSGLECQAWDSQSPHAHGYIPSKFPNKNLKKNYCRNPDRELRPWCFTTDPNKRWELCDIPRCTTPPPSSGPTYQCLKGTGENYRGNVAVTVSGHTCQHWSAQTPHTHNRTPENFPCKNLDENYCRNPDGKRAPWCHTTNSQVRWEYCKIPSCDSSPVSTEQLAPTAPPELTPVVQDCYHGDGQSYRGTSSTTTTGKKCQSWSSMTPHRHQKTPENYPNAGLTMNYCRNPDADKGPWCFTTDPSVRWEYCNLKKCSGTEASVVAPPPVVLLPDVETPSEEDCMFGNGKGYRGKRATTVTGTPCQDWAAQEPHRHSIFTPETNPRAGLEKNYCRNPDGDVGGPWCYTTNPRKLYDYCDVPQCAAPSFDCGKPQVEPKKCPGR
Plasminogen, sequence (P00747 581-810 limits assumed): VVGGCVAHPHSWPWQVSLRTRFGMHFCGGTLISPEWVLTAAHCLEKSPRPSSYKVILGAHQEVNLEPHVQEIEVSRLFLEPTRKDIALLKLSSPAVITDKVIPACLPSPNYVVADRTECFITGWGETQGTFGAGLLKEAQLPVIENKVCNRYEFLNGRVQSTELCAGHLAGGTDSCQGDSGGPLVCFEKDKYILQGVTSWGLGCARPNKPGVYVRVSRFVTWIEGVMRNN

Take `Cc1ccc(NC(=N)N)cc1`: the figures for the inhibition in assay [1], in [2] and in assay [6] were less than 30%, less than 45% and less than 10%, respectively. Moreover, the Ki in [3] is 15.6 µM; in assay [4], 318 µM; in assay [5] it was 318 µM; in assay [7] it was 15.6 µM.

`COc1ccc(NC(=N)N)cc1`: the inhibition was less than 30% in assay [1], less than 45% in [2] and less than 10% in assay [6]. For the same molecule, the Ki was 676 µM in assay [3], 5890 µM in assay [4], 5890 µM in assay [5] and 676 µM in assay [7].

As to `COc1ccccc1NC(=N)N`, the results for the inhibition in assay [1], in [2] and in [6] were less than 30%, less than 45% and less than 10%, respectively. The Ki in assay [3] is 136 µM; in assay [4], 881 µM; in assay [5] it was 881 µM; in assay [7], 136 µM.

For `COC(=O)c1ccc(NC(=N)N)cc1`, the inhibition in [1] was less than 30%; in assay [2] it was less than 45%; in [6], less than 10%. Moreover, the Ki in [3] was 1450 µM; in assay [4], 652 µM; in assay [5] it was 652 µM; in assay [7], 1450 µM.

For `NC(N)=Nc1ccccc1Cl`, the Ki was 103 µM in assay [3], 898 µM in assay [4], 897 µM in assay [5] and 103 µM in assay [7].

With `N=C(N)Nc1ccc(Br)cc1`, the inhibition in assay [1] was less than 30%; in [2] it was less than 45%; in assay [6], less than 10%. Further, the Ki in assay [3] was 30.7 µM; in assay [4], 2780 µM; in assay [5] it was 2780 µM; in assay [7], 30.7 µM.

`N=C(N)Nc1ccc(C(=O)O)cc1` [4-GUANIDINO-BENZOIC ACID]: the inhibition in assay [1] was less than 30%; in assay [2], less than 45%; in assay [6], less than 10%. Also, the Ki in assay [3] is 745 µM; in assay [4], 10000 µM; in assay [5], 10000 µM; in [7], 745 µM.

For the molecule `N=C(N)Nc1ccccc1Cl`, the results for the inhibition in [1], in assay [2] and in assay [6] were less than 30%, less than 45% and less than 10%, respectively.

For `NC(N)=Nc1cccc(Cl)c1`, the Ki in [3] is 61.7 µM; in assay [4], 1100 µM; in assay [5] it was 1100 µM; in [7], 61.8 µM.

For `N=C(N)Nc1ccc(F)cc1`, the values for the inhibition in assay [1], in assay [2] and in assay [6] were less than 30%, less than 45% and less than 10%, respectively. Also, the Ki in assay [3] was 72.4 µM; in assay [4], 808 µM; in assay [5] it was 807 µM; in [7], 72.4 µM.

As to `N=C(N)Nc1ccccc1[N+](=O)[O-]`, the inhibition was less than 30% in [1], less than 45% in [2] and less than 10% in [6].

In the case of `Cc1ccccc1NC(=N)N`, the inhibition in assay [1] is less than 30%; in assay [2] it was less than 45%; in [6] it was less than 10%. Also, the Ki in assay [3] was 259 µM; in assay [4], 3550 µM; in assay [5], 3550 µM; in [7], 259 µM.

As to `N=C(N)Nc1cccc(C(F)(F)F)c1`, the inhibition is less than 30% in assay [1], less than 45% in [2] and less than 10% in assay [6].

In the case of `NC(N)=Nc1ccccc1[N+](=O)[O-]`, the Ki is 54.3 µM in assay [3], 133 µM in [4], 133 µM in [5] and 54.3 µM in assay [7].

On to `N=C(N)Nc1cccc(Cl)c1`, for which the inhibition was less than 30% in assay [1], less than 45% in assay [2] and less than 10% in assay [6].

With `N=C(N)Nc1ccccc1N`, the inhibition was less than 30% in [1], less than 45% in assay [2] and less than 10% in [6]. In addition, the Ki in [3] is 388 µM; in assay [4] it was 1180 µM; in assay [5], 1180 µM; in [7] it was 388 µM.

As to `N=C(N)Nc1ccc(C(F)(F)F)cc1`, the values for the inhibition in assay [1], in assay [2] and in assay [6] were less than 30%, less than 45% and less than 10%, respectively. The Ki in assay [3] was 6.49 µM; in [4], 63.1 µM; in assay [5], 63.1 µM; in [7], 6.49 µM.

In turn, `N=C(N)Nc1ccc(/C=C/C(=O)O)cc1` showed an inhibition in [2] of less than 45%. Further, the Ki was 1320 µM in [3], 4920 µM in assay [4], 4920 µM in [5] and 1330 µM in [7].

As for `N=C(N)Nc1ccccc1` [PHENYLGUANIDINE], the values for the inhibition in assay [1] and in assay [6] were less than 30% and less than 10%, respectively. Also, the Ki in assay [8] is 2610 µM; in assay [9], 733 µM; in assay [3], 20.6 µM; in [4] it was 163 µM; in assay [5], 163 µM; in [7], 20.6 µM.

Take `NC(N)=Nc1cccc(C(F)(F)F)c1`: the Ki in assay [3] was 419 µM; in assay [4], 10700 µM; in assay [5] it was 10700 µM; in [7] it was 419 µM.

For `N=C(N)Nc1ccc([N+](=O)[O-])cc1`, the inhibition was less than 30% in assay [1] and less than 10% in [6]. Also, the Ki in assay [3] is 20.6 µM; in [4], 352 µM; in [5], 352 µM; in assay [7], 20.6 µM.

For the molecule `CCc1ccc(NC(=N)N)cc1`, the inhibition was less than 30% in [1], less than 45% in [2] and less than 10% in [6]. For the same molecule, the Ki in assay [3] is 90.8 µM; in assay [4], 5770 µM; in assay [5], 5770 µM; in [7], 90.7 µM.

With `N=C(N)Nc1ccc(Cl)cc1`, the values for the inhibition in assay [1], in assay [2] and in assay [6] were less than 30%, less than 45% and less than 10%, respectively. Besides, the Ki in [3] is 6.07 µM; in assay [4], 120 µM; in [5], 120 µM; in assay [7], 6.07 µM.
